These results are taken from ChEMBL document CHEMBL5357047, “The development of thymol-isatin hybrids as broad-spectrum antibacterial agents with potent anti-MRSA activity” (RSC Med Chem, 2024).

≈ marks a conversion by molar mass, not a printed value.

Data set [1] concerns Staphylococcus aureus. The data set is described as follows: Bactericidal activity against Methicillin-resistant Staphylococcus aureus ATCC 33591 assessed as inhibition of bacterial growth measured after 48 hrs by agar plate method. The data set is classed as functional. The method, boiled down:
(§1)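 MBC: aliquots from microdilution wells without colour change subcultured on drug-free Mueller Hinton agar, 48 h at 37 °C aerobically. MBC is the lowest concentration with no visible growth. Triplicate.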

Data set [2] has as its system Staphylococcus aureus. The data set is described as follows: Antibacterial activity against Staphylococcus aureus MTCC 740 assessed as inhibition of bacterial growth at 50 uM measured after 48 hrs by agar well diffusion method. The data set is classed as functional. The note with it: read-out: IZ. (In general: A growth-free zone around the sample is the usual read-out of agar diffusion tests.)

Data set [3] has as its system Escherichia coli. The data set is described as follows: Antibacterial activity against Escherichia coli MTCC 119 assessed as inhibition of bacterial growth at 50 uM measured after 48 hrs by agar well diffusion method. The data set is classed as functional. The note with it: read-out: IZ.
Data set [4] has as its system Klebsiella pneumoniae. The experiment in a line: Antibacterial activity against clinically isolated Klebsiella pneumoniae RBRJ024 assessed as inhibition of bacterial growth at 50 uM measured after 48 hrs by agar well diffusion method. It is filed as functional. The note with it: read-out: IZ.
For data set [5], the system named is Staphylococcus aureus. The data set is described as follows: Antibacterial activity against clinically isolated Methicillin-resistant Staphylococcus aureus assessed as inhibition of bacterial growth measured after 48 hrs by broth microdilution method. The data set is classed as functional. (Dilution methods test growth across graded concentrations, often in twofold steps.)

The test system of the next data set is Acinetobacter baumannii. The data set is described as follows: Antibacterial activity against clinically isolated Acinetobacter baumannii RBRJ027 assessed as inhibition of bacterial growth at 50 uM measured after 48 hrs by agar well diffusion method. It is filed as functional. The note with it: read-out: IZ.
The test system of data set [6] is Klebsiella pneumoniae. The experiment in a line: Antibacterial activity against clinically isolated Klebsiella pneumoniae RBRJ019 assessed as inhibition of bacterial growth at 50 uM measured after 48 hrs by agar well diffusion method. It is filed as functional. The note with it: read-out: IZ.
In the next data set the test system is Pseudomonas aeruginosa. The experiment in a line: Antibacterial activity against Pseudomonas aeruginosa MTCC 424 assessed as inhibition of bacterial growth at 50 uM measured after 48 hrs by agar well diffusion method. It is filed as functional. The note with it: read-out: IZ.
Data set [7] deals with Enterococcus faecalis. The data set is described as follows: Antibacterial activity against clinically isolated Enterococcus faecalis RBRJ015 assessed as inhibition of bacterial growth at 50 uM measured after 48 hrs by agar well diffusion method. The data set is classed as functional. The note with it: read-out: IZ.
Data set [8] can be described thus: Cytotoxicity against mouse L929 cells assessed as reduction in cell viability measured after 72 hrs by MTT assay. It is filed as toxicity, cell-based. The gist of the method:
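L929 cells (ATCC) grown in DMEM with 10% FBS and penicillin/streptomycin at 37 °C, 5% CO2; seeded at 5 × 10^3 cells per well and exposed to serial dilutions for 72 h, paclitaxel as positive control. MTT (5 mg mL−1), formazan dissolved in DMSO, absorbance at 490 nm; viability relative to control after blank subtraction; IC50 in μM.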
A general note: Tetrazolium assays rely on reduction of a dye to a coloured formazan, in cell work by metabolically active cells.

The subject of data set [9] is Escherichia coli. The data set is described as follows: Antibacterial activity against clinically isolated Escherichia coli RBRJ013 assessed as inhibition of bacterial growth at 50 uM measured after 48 hrs by agar well diffusion method. The data set is classed as functional. The note with it: read-out: IZ.
In data set [10] the test system is Staphylococcus aureus. The data set is described as follows: Bactericidal activity against Staphylococcus aureus MTCC 740 assessed as inhibition of bacterial growth measured after 48 hrs by agar plate method. The data set is classed as functional. The method, boiled down: as §1
Data set [11] can be described thus: Selectivity index, ratio of IC50 for cytotoxicity against mouse L929 cells to MIC for antibacterial activity against clinically isolated Methicillin-resistant Staphylococcus aureus. The note with it: read-out: Selectivity Index. The data set is classed as toxicity, cell-based.
The subject of data set [12] is Staphylococcus aureus. The experiment in a line: Antibacterial activity against clinically isolated Methicillin-resistant Staphylococcus aureus assessed as inhibition of bacterial growth at 50 uM measured after 48 hrs by agar well diffusion method. The data set is classed as functional. The note with it: read-out: IZ.
For the next data set, the system named is Enterobacter cloacae. The data set is described as follows: Antibacterial activity against clinically isolated Enterobacter cloacae RBRJ017 assessed as inhibition of bacterial growth at 50 uM measured after 48 hrs by agar well diffusion method. It is filed as functional. The note with it: read-out: IZ.
Data set [13] relates to Staphylococcus aureus. The data set is described as follows: Antibacterial activity against Methicillin-resistant Staphylococcus aureus ATCC 33591 assessed as inhibition of bacterial growth measured after 48 hrs by broth microdilution method. The data set is classed as functional.
The test system of data set [14] is Staphylococcus aureus. The experiment in a line: Bactericidal activity against clinically isolated Staphylococcus aureus RBRJ010 assessed as inhibition of bacterial growth measured after 48 hrs by agar plate method. It is filed as functional. The method, boiled down: (§2)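 MBC: 10 μL from wells showing no INT colour change after broth microdilution subcultured on drug-free Mueller Hinton agar, 48 h at 37 °C aerobically; lowest concentration with no visible growth taken as MBC (μM). Triplicate.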

Data set [15] has as its system Staphylococcus epidermidis. The data set is described as follows: Antibacterial activity against Staphylococcus epidermidis MTCC 435 assessed as inhibition of bacterial growth at 50 uM measured after 48 hrs by agar well diffusion method. The note with it: read-out: IZ. The data set is classed as functional.
The test system of data set [16] is Klebsiella pneumoniae. The data set is described as follows: Antibacterial activity against Klebsiella pneumoniae MTCC 109 assessed as inhibition of bacterial growth at 50 uM measured after 48 hrs by agar well diffusion method. It is filed as functional. The note with it: read-out: IZ.
The test system of data set [17] is Staphylococcus aureus. The experiment in a line: Antibacterial activity against clinically isolated Staphylococcus aureus RBRJ010 assessed as inhibition of bacterial growth at 50 uM measured after 48 hrs by agar well diffusion method. It is filed as functional. The note with it: read-out: IZ.
Data set [18] concerns Staphylococcus epidermidis. The experiment in a line: Bactericidal activity against Staphylococcus epidermidis MTCC 435 assessed as inhibition of bacterial growth measured after 48 hrs by agar plate method. It is filed as functional. The method, boiled down: as §2
For data set [19], the system named is Staphylococcus aureus. The data set is described as follows: Antibacterial activity against clinically isolated Staphylococcus aureus RBRJ010 assessed as inhibition of bacterial growth measured after 48 hrs by broth microdilution method. It is filed as functional.
Data set [20] concerns Staphylococcus aureus. The data set is described as follows: Antibacterial activity against Methicillin-resistant Staphylococcus aureus ATCC 33591 assessed as inhibition of bacterial growth at 50 uM measured after 48 hrs by agar well diffusion method. The data set is classed as functional. The note with it: read-out: IZ. The method, boiled down:
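Agar well diffusion on Mueller Hinton agar seeded with bacteria at 0.5 McFarland. […] Incubated 48 h at 37 °C aerobically; zone of inhibition diameter (mm) measured. Triplicate.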

Data set [21] concerns Staphylococcus aureus. The data set is described as follows: Antibacterial activity against Staphylococcus aureus MTCC 740 assessed as inhibition of bacterial growth measured after 48 hrs by broth microdilution method. The data set is classed as functional.
Data set [22] has as its system Staphylococcus epidermidis. The data set is described as follows: Antibacterial activity against Staphylococcus epidermidis MTCC 435 assessed as inhibition of bacterial growth measured after 48 hrs by broth microdilution method. The data set is classed as functional.
The test system of data set [23] is Enterococcus faecalis. The data set is described as follows: Antibacterial activity against Enterococcus faecalis MTCC 439 assessed as inhibition of bacterial growth at 50 uM measured after 48 hrs by agar well diffusion method. The data set is classed as functional. The note with it: read-out: IZ.
Data set [24] deals with Staphylococcus aureus. The data set is described as follows: Bactericidal activity against clinically isolated Methicillin-resistant Staphylococcus aureus assessed as inhibition of bacterial growth measured after 48 hrs by agar plate method. It is filed as functional.
Data set [25] deals with Escherichia coli. The data set is described as follows: Antibacterial activity against clinically isolated Escherichia coli RBRJ005 assessed as inhibition of bacterial growth at 50 uM measured after 48 hrs by agar well diffusion method. The note with it: read-out: IZ. It is filed as functional.
For data set [26], the target named is T1, 4,4'-diapophytoene synthase (Staphylococcus aureus, UniProt A9JQL9).
T1 sequence (A9JQL9 whole entry): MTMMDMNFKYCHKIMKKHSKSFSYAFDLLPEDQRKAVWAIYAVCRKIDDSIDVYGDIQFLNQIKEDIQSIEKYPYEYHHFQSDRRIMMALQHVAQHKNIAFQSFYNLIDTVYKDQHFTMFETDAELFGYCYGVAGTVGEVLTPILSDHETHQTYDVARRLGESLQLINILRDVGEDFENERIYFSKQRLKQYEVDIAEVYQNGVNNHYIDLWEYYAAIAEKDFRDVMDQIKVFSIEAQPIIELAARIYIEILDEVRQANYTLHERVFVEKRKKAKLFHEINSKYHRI
The data set is described as follows: Inhibition of Staphylococcus aureus CrtM.

As for `Cc1ccc(C(C)C)c(OCc2cn(CCCN3C(=O)C(=O)c4cc(C)ccc43)nn2)c1`, the MBC in the data set with Staphylococcus aureus [1] came out at 7.8 µM (≈ 3.37 µg/mL); in the data set on Staphylococcus aureus [10] it was 7.8 µM (≈ 3.37 µg/mL); with Staphylococcus aureus [14], 15.6 µM (≈ 6.75 µg/mL); in data set [18] it was 31.2 µM (≈ 13.5 µg/mL); in the data set with Staphylococcus aureus [24], 7.8 µM (≈ 3.37 µg/mL). Besides, the zone of inhibition at 50 µM in the data set with Staphylococcus aureus [2] turned out to be 26.1 mm; in the data set with Escherichia coli [3], 16.5 mm; with Klebsiella pneumoniae [4] it was 17.2 mm; in the data set with Acinetobacter baumannii it was 13.1 mm; in the data set with Klebsiella pneumoniae [6], 18.5 mm; in the data set on Pseudomonas aeruginosa it was 19.5 mm. Besides, the zone of inhibition at 50 µM was 13.4 mm in the data set on Enterococcus faecalis [7]; 17.6 mm in the data set on Escherichia coli [9]; 26.7 mm with Staphylococcus aureus [12]; 15.4 mm with Enterobacter cloacae; 22.2 mm in [15]; 19.2 mm in the data set with Klebsiella pneumoniae [16]. Moreover, the zone of inhibition at 50 µM turned out to be 24.6 mm in the data set with Staphylococcus aureus [17], 24.1 mm with Staphylococcus aureus [20], 13.3 mm in the data set on Enterococcus faecalis [23] and 18.2 mm in the data set with Escherichia coli [25]. In addition, the MIC in the data set on Staphylococcus aureus [5] was determined as 3.9 µM (≈ 1.69 µg/mL); with Staphylococcus aureus [13], 3.9 µM (≈ 1.69 µg/mL); in the data set with Staphylococcus aureus [19], 7.8 µM (≈ 3.37 µg/mL); in the data set with Staphylococcus aureus [21] it was 3.9 µM (≈ 1.69 µg/mL); in data set [22], 15.6 µM (≈ 6.75 µg/mL). Also, in data set [8], the IC50 at 72 h worked out at 125 µM. The selectivity ratio in data set [11] turned out to be 32.

For the compound `O=P(O)(O)C(CCCc1ccc(-c2ccccc2)cc1)P(=O)(O)O`, the affinity in data set [26], expressed as Ki, was 0.0002 µM.

On to `O=P(O)(O)C(CCCc1ccc(-c2ccc(Br)cc2)cc1)S(=O)(=O)O` (stereo unspecified), for which affinity in data set [26] was put at a Ki of 0.135 µM. Compared with the last compound, the Ki is about 680-fold higher.

Turning to `Cc1ccc(C(C)C)c(OCc2cn(CCCN3C(=O)C(=O)c4cc(F)ccc43)nn2)c1`, the MBC in the data set with Staphylococcus aureus [1] was 125 µM (≈ 54.6 µg/mL); with Staphylococcus aureus [10], 15.6 µM (≈ 6.81 µg/mL); with Staphylococcus aureus [14], 15.6 µM (≈ 6.81 µg/mL); in the data set on Staphylococcus aureus [24] it was 31.2 µM (≈ 13.6 µg/mL). The zone of inhibition at 50 µM in the data set with Staphylococcus aureus [2] is 24.1 mm; in the data set on Escherichia coli [3], 15.2 mm; in the data set with Klebsiella pneumoniae [4], 14.3 mm; in the data set on Acinetobacter baumannii it was 14.7 mm; in the data set with Klebsiella pneumoniae [6], 15.4 mm; with Pseudomonas aeruginosa, 16 mm. In addition, the zone of inhibition at 50 µM turned out to be 15.3 mm with Enterococcus faecalis [7]; 16.2 mm in the data set with Escherichia coli [9]; 22.2 mm with Staphylococcus aureus [12]; 15.3 mm with Enterobacter cloacae; 16.2 mm in data set [15]; 15.2 mm in the data set on Klebsiella pneumoniae [16]. For the same compound, the zone of inhibition at 50 µM amounted to 23.2 mm in the data set with Staphylococcus aureus [17], 20.3 mm in the data set on Staphylococcus aureus [20], 16.4 mm with Enterococcus faecalis [23] and 16.2 mm in the data set with Escherichia coli [25]. Moreover, the MIC with Staphylococcus aureus [5] came to 15.6 µM (≈ 6.81 µg/mL); with Staphylococcus aureus [13], 62.5 µM (≈ 27.3 µg/mL); in the data set on Staphylococcus aureus [19] it was 7.8 µM (≈ 3.4 µg/mL); in the data set on Staphylococcus aureus [21] it was 7.8 µM (≈ 3.4 µg/mL). The IC50 at 72 h in [8] is 31.2 µM. Moreover, the selectivity ratio in data set [11] turned out to be 2.

By MBC is commonly meant the smallest concentration meeting the test's criterion for killing. What is called MIC is the lowest concentration found to suppress growth. The IC50 is the concentration at which inhibition is half-maximal. For orientation: Ki means the dissociation constant of the complex between target and ligand, obtained from inhibition or displacement.
